According to ChEMBL document CHEMBL1157618, “Noncovalent tripeptidyl benzyl- and cyclohexyl-amine inhibitors of the cysteine protease caspase-1” (J Med Chem, 2010):

What follows are molecules tested against Caspase-8 (Homo sapiens, UniProt Q14790) (assay: Inhibition of caspase 8).
Sequence of Caspase-8 (Q14790 217-374 limits assumed): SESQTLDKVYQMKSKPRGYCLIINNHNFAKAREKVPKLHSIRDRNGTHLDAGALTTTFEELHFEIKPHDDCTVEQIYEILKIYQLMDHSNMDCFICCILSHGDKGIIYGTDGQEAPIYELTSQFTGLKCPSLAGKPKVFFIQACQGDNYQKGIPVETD
Sequence of Caspase-8 (Q14790 385-479 limits assumed): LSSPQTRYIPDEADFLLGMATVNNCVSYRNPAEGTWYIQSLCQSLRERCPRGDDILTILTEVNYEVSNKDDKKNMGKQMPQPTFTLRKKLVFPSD

IC50 [nM]	SMILES
100000	CC(C)[C@H](NC(=O)c1ccc2ccccc2c1)C(=O)N[C@@H](C)C(=O)N[C@H](CNCc1ccccc1O)CC(=O)O

What follows are molecules tested against T1, Caspase-1 (Homo sapiens, UniProt P29466) (assay: Inhibition of human recombinant caspase 1).
T1 sequence (P29466 whole entry): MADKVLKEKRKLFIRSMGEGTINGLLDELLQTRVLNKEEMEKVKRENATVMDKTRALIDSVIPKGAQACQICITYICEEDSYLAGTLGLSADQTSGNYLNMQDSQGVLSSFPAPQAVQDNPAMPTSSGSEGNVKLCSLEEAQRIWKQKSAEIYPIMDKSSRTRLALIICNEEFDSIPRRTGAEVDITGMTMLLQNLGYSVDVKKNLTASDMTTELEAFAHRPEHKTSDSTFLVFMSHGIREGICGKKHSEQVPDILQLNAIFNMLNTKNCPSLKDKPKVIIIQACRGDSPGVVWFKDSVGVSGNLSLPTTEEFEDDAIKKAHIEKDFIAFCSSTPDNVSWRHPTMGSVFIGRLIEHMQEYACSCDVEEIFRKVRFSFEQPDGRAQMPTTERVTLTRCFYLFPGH
Summary of the method: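 Recombinant human caspase-1 stored at -80 °C as aliquots and used at 1:20 dilution; enzyme preincubated with inhibitor (Ki determinations). Substrate Ac-Trp-Glu-His-Asp-AMC, 5 μM final. AMC release followed kinetically, excitation 380 nm, emission 460 nm.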

Ki [nM]	IC50 [nM]	SMILES
128	–	CC(C)[C@H](NC(=O)c1ccc2ccccc2c1)C(=O)N[C@@H](C)C(=O)N[C@@H](CC(=O)O)CN(C)C1CCCCC1
1890	–	CC(C)[C@H](NC(=O)c1ccc2ccccc2c1)C(=O)N[C@@H](C)C(=O)N[C@@H](CC(=O)O)CN(C)Cc1ccccc1
–	0.2	CC(C)[C@H](NC(=O)c1ccc2ccccc2c1)C(=O)N[C@@H](C)C(=O)N[C@H](C=O)CC(=O)O
209	–	CC(C)[C@H](NC(=O)c1ccc2ccccc2c1)C(=O)N[C@@H](C)C(=O)N[C@H](CNCc1ccc2c(c1)OCO2)CC(=O)O
47	–	CC(C)[C@H](NC(=O)c1ccc2ccccc2c1)C(=O)N[C@@H](C)C(=O)N[C@H](CNCc1ccccc1O)CC(=O)O
965	–	COc1ccccc1CNC[C@H](CC(=O)O)NC(=O)[C@H](C)NC(=O)[C@@H](NC(=O)c1ccc2ccccc2c1)C(C)C
1820	–	CC(C)[C@H](NC(=O)c1ccc2ccccc2c1)C(=O)N[C@@H](C)C(=O)N[C@H](CNCc1ccc(C(N)=O)cc1)CC(=O)O
> 50000	–	CC(C)[C@H](NC(=O)c1ccc2ccccc2c1)C(=O)N[C@@H](C)C(=O)N[C@H](CCCc1ccccc1)CC(=O)O
1200	–	CC(C)[C@H](NC(=O)c1ccc2ccccc2c1)C(=O)N[C@@H](C)C(=O)N[C@H](CNCc1ccccc1F)CC(=O)O
1370	–	CC(C)[C@H](NC(=O)c1ccc2ccccc2c1)C(=O)N[C@@H](C)C(=O)N[C@H](CNCc1ccc(O)cc1)CC(=O)O
945	–	CC(C)[C@H](NC(=O)c1ccc2ccccc2c1)C(=O)N[C@@H](C)C(=O)N[C@H](CNC1CCCCC1)CC(=O)O
600	–	CC(C)[C@H](NC(=O)c1ccc2ccccc2c1)C(=O)N[C@@H](C)C(=O)N[C@H](CNCc1ccccc1)CC(=O)O
